Results from ChEMBL document CHEMBL1144159, “Impacts of baicalein analogs with modification of the 6th position of A ring on the activity toward NF-kappaB-, AP-1-, or CREB-mediated transcription” (Bioorg Med Chem Lett, 2008).

Columns and labels:
[1] = biological target: Transcription factor Jun (Homo sapiens) (UniProt P05412); experiment: Effect on transcriptional activity of AP1 transfected in TPA-stimulated human Hep G2 cells after 4 hrs by luciferase reporter gene assay relative to control; format: cell-based; details: HepG2
Summary of the method: (§1)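 HepG2 lines stably carrying luciferase reporters (NF-κB-luc, AP-1-luc, CRE-luc) were pretreated with a range of compound concentrations for 1 h, then incubated 4 h with or without stimulus: TNFα for NF-κB, TPA for AP-1, forskolin for CREB. Luciferase activity is expressed as % of the drug-free control, with or without stimulus. Amax is the maximal fold activity versus control; AC50 is the concentration giving 50% of maximal activity. Mean ± SD of ≥3 independent experiments.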

[2] = system: HepG2; experiment: Effect on transcriptional activity of NF-kappaB transfected in human Hep G2 cells after 1 hr by luciferase reporter gene assay relative to control; format: cell-based; summary of the method: as §1
[3] = system: KB; experiment: Cytotoxicity against multi-drug resistant human KB cells overexpressing mdr1 after 3 days; format: functional, cell-based; details: 72 h
Summary of the method: (§2)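 KB cells and their multidrug-resistant KB/MDR subline overexpressing mdr1, incubated with compound for 3 days (doubling time about 20–24 h). Growth inhibition is given as IC50, the concentration inhibiting 50% of cell growth. Values are the mean of three independent experiments.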

[4] = biological target: Cyclic AMP-responsive element-binding protein 1 (Homo sapiens) (UniProt P16220); experiment: Effect on transcriptional activity of CREB transfected in forskolin-stimulated human Hep G2 cells after 4 hrs by luciferase reporter gene assay relative to control; format: cell-based; details: HepG2; summary of the method: as §1
[5] = system: HepG2; experiment: Effect on transcriptional activity of NF-kappaB transfected in TNF-alpha-stimulated human Hep G2 cells after 4 hrs by luciferase reporter gene assay relative to control; format: cell-based; summary of the method: as §1
[6] = biological target: Cyclic AMP-responsive element-binding protein 1 (Homo sapiens) (UniProt P16220); experiment: Effect on transcriptional activity of CREB transfected in human Hep G2 cells after 1 hr by luciferase reporter gene assay relative to control; format: cell-based; details: HepG2; summary of the method: as §1
[7] = Effect on transcriptional activity of NF-kappaB transfected in human Hep G2 cells after 1 hr by luciferase reporter gene assay; format: cell-based; details: HepG2, 1 h; summary of the method: as §1
[8] = biological target: Transcription factor Jun (Homo sapiens) (UniProt P05412); experiment: Effect on transcriptional activity of AP1 transfected in human Hep G2 cells after 1 hr by luciferase reporter gene assay relative to control; format: cell-based; details: HepG2; summary of the method: as §1
[9] = Effect on transcriptional activity of NF-kappaB transfected in TNF-alpha-stimulated human Hep G2 cells after 4 hrs by luciferase reporter gene assay; format: cell-based; details: HepG2, 4 h; summary of the method: as §1
[10] = system: KB; experiment: Cytotoxicity against human KB cells after 3 days; format: functional, cell-based; details: 72 h; summary of the method: as §2

Sequence of Cyclic AMP-responsive element-binding protein 1 (Homo sapiens) (P16220 whole entry): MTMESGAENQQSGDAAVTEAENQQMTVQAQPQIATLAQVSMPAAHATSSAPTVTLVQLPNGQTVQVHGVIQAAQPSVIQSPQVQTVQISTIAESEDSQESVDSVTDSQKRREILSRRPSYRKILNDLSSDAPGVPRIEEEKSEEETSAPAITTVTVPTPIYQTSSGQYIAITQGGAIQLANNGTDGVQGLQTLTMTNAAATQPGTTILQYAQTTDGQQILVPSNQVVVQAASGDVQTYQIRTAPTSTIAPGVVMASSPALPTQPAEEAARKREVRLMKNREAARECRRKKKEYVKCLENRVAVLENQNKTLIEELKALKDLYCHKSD
Sequence of Transcription factor Jun (Homo sapiens) (P05412 whole entry): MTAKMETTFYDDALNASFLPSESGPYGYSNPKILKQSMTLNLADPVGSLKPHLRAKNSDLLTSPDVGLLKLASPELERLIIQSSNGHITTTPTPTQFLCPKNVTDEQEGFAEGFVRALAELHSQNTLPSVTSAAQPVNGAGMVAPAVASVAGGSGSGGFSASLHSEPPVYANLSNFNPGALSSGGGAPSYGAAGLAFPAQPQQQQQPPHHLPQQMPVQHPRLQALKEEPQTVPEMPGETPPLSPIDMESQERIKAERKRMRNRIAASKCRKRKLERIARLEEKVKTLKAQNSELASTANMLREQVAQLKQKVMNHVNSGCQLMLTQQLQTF

SMILES	fold change (FC) [1]	fold change (FC) [4]	fold change (FC) [6]	fold change (FC) [8]	fold change (FC) [2]	IC50 [3]	fold change (FC) [5]	AC50 [7]	AC50 [9]	IC50 [10]
O=c1cc(-c2ccccc2)oc2cc(O)c(O)c(O)c12 [BAICALEIN]	1.26	2.2	1.35	1.44	4.92	87.1 µM	3.35	8.3 µM	8.6 µM	
CC(=O)Oc1c(O)cc2oc(-c3ccccc3)cc(=O)c2c1O	1.18	5.21	2.04	1.44	6.62	61.6 µM	3.47	2.2 µM	2.2 µM	
O=c1cc(-c2ccccc2)oc2cc(O)c(OCc3ccccc3)c(O)c12	0.85	7.69	1.31	1.36	2.08	3.2 µM	1.47	0.5 µM		

Further lines, with some results ahead:

fold change (FC) [1]	fold change (FC) [4]	fold change (FC) [6]	fold change (FC) [8]	SMILES	fold change (FC) [2]	IC50 [3]	fold change (FC) [5]	AC50 [7]	AC50 [9]	IC50 [10]
1.05	7.35	1.59	1.43	CCCOc1c(O)cc2oc(-c3ccccc3)cc(=O)c2c1O	1.81	> 100 µM	1.36			
1.27	2.61	1.28	1.41	COc1c(O)cc2oc(-c3ccccc3)cc(=O)c2c1O [OROXYLIN A]	4.12	16.1 µM	2.5	4.8 µM	5 µM	31.1 µM
1.21	14.5	1.81	1.35	CCOc1c(O)cc2oc(-c3ccccc3)cc(=O)c2c1O	2.92	17.5 µM	1.27	0.7 µM		
